Compound activity from PubChem BioAssay.
Neddylation inh – blocks human cullin neddylation; TR-FRET cullin neddylation, biochemical; inhibition, % at 25 µM; P61081+Q13564; 0.58% of 360,000 active; AID 651699; in the data active means inhibition above about 36%
HKDC1 inhibitor – HKDC1 (human) hexokinase inhibition; Q2TB90; 0.16% of 340,000 active; AID 493160; recombinant HKDC1, G6PDH/diaphorase resazurin coupled fluorescence; inhibition, % at 20 µM;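 active means inhibition above about 35% when tested at 20 µM, limit read from the data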;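 further: plate controls were DMSO wells with enzyme for no effect and DMSO wells lacking enzyme for full effect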
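Material: recombinant HKDC1 hexokinase; Amount: HKDC1 at 5 µg/mL; Medium: Tris pH 8.0 buffer with MgCl2, Tween-20, BSA, BME; Schedule: 90 min reaction incubation at room temperature, dark; Technique: coupled resazurin fluorescence, excitation 525 nm, emission 613 nm.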
PfM18AAP inh-1 – PfM18AAP enzyme inhibition; recombinant PfM18AAP, H-Glu-NHMec fluorogenic cleavage; inhibition, % at 7.35 µM; 1.2% of 290,000 active; AID 1822;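 active means inhibition above the campaign mean inhibition over all tested compounds plus 3 SD, cut at about 28% in these data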;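 further: 0% = plate median of test compound wells and 100% = 2 mM ZnCl2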
PfG6PD inh – PfG6PD (Plasmodium falciparum) enzyme inhibition; AID 504690; 0.78% of 350,000 active; inhibition, % at 20 µM; PfGluPho enzyme, NADPH resazurin-diaphorase fluorescence;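 active means inhibition reaching at least a set limit at 20 µM in the primary screen, cut at about 59% in these data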;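 further: 0% = DMSO wells with substrate and 100% = DMSO wells lacking glucose-6-phosphate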
PfM18AAP inh-2 – PfM18AAP inhibition, confirmation | recombinant PfM18AAP, H-Glu-NHMec fluorogenic cleavage | inhibition, % at 7.35 µM | 28% of 2,400 active | shares compounds with PfM18AAP inh-1 | AID 2170;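 active means mean inhibition over replicate wells above the hit cutoff set for the earlier primary screen, cut at about 29% in these data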;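 further: 0% = median of test compound wells and 100% = 2 mM ZnCl2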
CTSL1 confirm – counter-screen for PFM18AAP inhibitors: confirmation of human cathepsin L inhibitors. 2,400 tested, under 10 active. shares compounds with PfM18AAP inh-1. purified cathepsin L1, Z-Leu-Arg-MCA fluorescence. inhibition, % at 5.96 µM. AID 2178;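 active means average inhibition across replicates above the hit cutoff set in the earlier primary screen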;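 further: 0% = median of test compound wells and 100% = Z-Phe-Ala-diazomethylketone 1 µM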
Target sequence (P07711 whole entry, looked up): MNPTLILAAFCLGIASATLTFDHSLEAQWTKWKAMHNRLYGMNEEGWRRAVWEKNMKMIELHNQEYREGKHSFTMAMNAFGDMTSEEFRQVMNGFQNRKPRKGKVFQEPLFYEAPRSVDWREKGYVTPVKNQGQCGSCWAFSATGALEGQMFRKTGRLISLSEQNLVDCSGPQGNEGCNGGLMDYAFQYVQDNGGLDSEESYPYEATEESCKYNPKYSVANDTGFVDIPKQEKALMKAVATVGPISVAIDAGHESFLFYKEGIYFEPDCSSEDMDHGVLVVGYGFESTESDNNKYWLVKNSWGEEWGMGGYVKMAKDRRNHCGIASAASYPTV
Numbers without * were called inactive; nt = no result given. An excerpt weighted towards active compounds, which were near 2.2% of everything screened.

SMILES	Neddylation inh	HKDC1 inhibitor	PfM18AAP inh-1	PfG6PD inh	PfM18AAP inh-2	CTSL1 confirm
O=C(O)CCCC(=O)Nc1ccccc1SCCS(=O)(=O)c1ccc(Cl)cc1	-5.6	0.6	35.1*	6.1	-20.8	1.3
CS(=O)(=O)c1ccc(Cl)c(NC(=O)CSc2nnc3n2CCCCC3)c1	-0.2	nt	nt	-5.4	nt	nt
C/C(=N\Nc1cccc([N+](=O)[O-])c1)c1ccccc1O	-14.7	-1.3	9.7	58.5	nt	nt
Cc1cccc([C@@H]2[C@@H]3C(=O)N(Cc4ccccc4)C(=O)[C@@H]3[C@]3(Cc4ccccc4)C(=O)N(c4ccc(C(F)(F)F)cc4)C(=O)N23)c1	-4.6	0.4	nt	14.2	nt	nt
COc1ccccc1-c1nc(C#N)c(N2CCC(Cc3ccccc3)CC2)o1	nt	2.0	-3.3	12.6	nt	nt
Cc1nc2ccccn2c1C(=O)NNC(=O)Nc1ccccc1	7.0	-5.9	66.2*	-1.7	66.6*	-0.4
COC(=O)c1cc(=O)c2c(ccc3oc(=O)ccc32)[nH]1	19.5	nt	nt	nt	nt	nt
CCC(c1nnc(SCC(=O)Nc2nnc(-c3ccccc3)o2)o1)N(C)C (stereo unspecified)	7.8	-0.4	69.0*	-9.2	35.0*	2.3
CCOC(=O)C1=C(Cc2ccc(C)cc2)C(=O)c2ccccc2C1=O	nt	nt	-19.2	nt	nt	nt
COC(=O)C(N)Cc1ccc(O)c(O)c1 (stereo unspecified)	-9.5	-9.5	83.8*	22.8	53.2*	-1.0
O=S(=O)(Cc1ccccc1)Oc1ccccc1	1.4	2.5	-4.1	56.9	nt	nt
COc1ccc(-n2c(Cn3nnc4ccccc43)n[nH]c2=S)cc1	-1.3	-7.1	38.5*	43.0	11.3	0.3
CCOC(=O)c1ccc(CC(=O)c2ccc(O)c(O)c2O)o1	-6.1	-12.4	48.4*	21.8	-0.2	-0.2
O=c1c2ccccc2cnn1Cc1n[nH]c(=S)n1-c1ccccc1	1.3	-2.0	34.8*	39.2	18.5	3.9
O=[N+]([O-])c1ccc2nc(-c3cccnc3)[nH]c2c1	-48.6	2.7	-7.8	40.8	nt	nt
CC(Nc1cc(N2CCCC2)ccc1[N+](=O)[O-])c1ccccc1 (stereo unspecified)	-3.2	-3.9	-9.6	11.5	nt	nt
CN(CC(=O)Nc1ccccc1Cl)C(=O)COC(=O)c1ccc(S(=O)(=O)C(F)F)cc1	-2.1	-6.9	nt	3.8	nt	nt
Cn1c(N/N=C/c2c[nH]c3ccccc23)nc2ccccc21	-5.1	-12.5	54.0*	28.3	7.1	5.3
COc1cc(C(=S)N2CCN(c3ccccc3Cl)CC2)cc(O)c1O	-4.6	-0.2	54.3*	26.1	45.1*	-1.1
Nc1ncnc2c1CN(Cc1ccccc1)CC2	8.2	-10.0	nt	6.6	nt	nt
CCCCC(=O)NNC(=S)NC(=O)c1cccc([N+](=O)[O-])c1	-31.2	-14.6	26.7	33.5	nt	nt
Cc1nnc(NNS(=O)(=O)c2ccc(Cl)cc2)[nH]c1=O	5.3	-1.5	72.3*	-5.1	60.0*	-8.6
O=C(CC1C[C@H](C(=O)N2CCOCC2)[C@@]2(CCC3CCCC3)c3[nH]c4ccccc4c3CCN2C1=O)NCCc1ccccn1 (stereo partly specified)	2.6	-7.2	nt	-2.8	nt	nt
CCc1nnc(NC(=O)c2ccc(-c3ccc(Cl)cc3)o2)s1	6.7	7.8	-1.7	-15.8	nt	nt
O=C1Nc2ccccc2/C1=C/c1ccc([N+](=O)[O-])cc1	-29.6	-7.3	35.1*	0.8	-1.9	-1.7
SMILES	Neddylation inh	HKDC1 inhibitor	PfM18AAP inh-1	PfG6PD inh	PfM18AAP inh-2	CTSL1 confirm
C/C(=N\NC(=O)CC#N)c1ccc(Oc2ccccc2)cc1	-11.0	-7.1	33.0*	-6.9	-27.8	2.2
CCc1cccc(CC)c1NC(=S)NCCc1ccc(O)c(O)c1	7.9	-10.4	64.7*	23.8	39.6*	-8.6
CC1=CC(C)(C)N(C(=O)CSc2ncn[nH]2)c2ccccc21	0.9	-1.8	54.4*	37.0	-42.0	1.8
COc1cc(S(=O)(=O)N2CCN(c3ccccn3)CC2)ccc1Br	14.3	-1.2	-7.5	-38.1	nt	nt
Brc1ccc(-c2nnc(-c3ccco3)o2)cc1	24.4	0.0	2.6	9.4	nt	nt
Nn1c(Cc2ccccc2F)n[nH]c1=S	6.7	-5.8	17.3	31.7	nt	nt
Cc1c(NS(=O)(=O)c2cc(C(=O)OCC(=O)c3ccccc3F)ccc2Cl)c(=O)n(-c2ccccc2)n1C	2.1	nt	nt	-16.6	nt	nt
CCc1ccc2[nH]c(C(=O)N(C)c3ccc(F)cc3F)cc2c1	-31.2	1.4	2.6	-9.1	nt	nt
CC1=C(C(=O)OCC(C)C)C(c2cc3c(cc2Br)OCO3)NC(=O)N1C (stereo unspecified)	7.2	-5.5	4.4	-11.4	nt	nt
CCC(NC(C)C)C(O)c1ccc(O)c(O)c1 (stereo unspecified)	2.6	10.7	51.6*	32.7	10.0	-3.7
Cc1ccc(-n2c(O)c(/C=N/c3ncn[nH]3)c3ccccc3c2=O)cc1	1.6	6.0	37.2*	5.9	-15.6	6.4
CN(CC(=O)Nc1ccccc1Br)C(=O)CN1CCN(Cc2ccc(Cl)cc2)CC1	17.9	-1.7	nt	6.8	nt	nt
Cc1ccc(/C=C2\SC(=S)N(C3CCS(=O)(=O)C3)C2=O)o1 (stereo unspecified)	-5.4	4.2	25.8	20.5	nt	nt
CCOc1ccc(OCC(=O)OCC(=O)NCC2CCCO2)cc1 (stereo unspecified)	1.8	-5.2	nt	-3.2	nt	nt
Cc1c(C(=O)NCc2n[nH]c(=S)n2-c2ccc(F)cc2)cccc1[N+](=O)[O-]	-8.6	-2.5	32.6*	35.2	8.0	2.1
CCCCC1(C)NC(=O)N(CC(=O)Nc2ccc(Cl)cc2C)C1=O (stereo unspecified)	3.4	-8.4	nt	-6.0	nt	nt
CC1Cc2nc(SCC(=O)NCC3CCCO3)n(C)c(=O)c2S1 (stereo unspecified)	-8.5	-0.9	21.5	-5.1	nt	nt
O=C(O)c1ccc2nc(-c3ccco3)c(-c3ccco3)nc2c1	15.1	11.7	35.5*	50.8	-1.4	4.0
COc1ccc2oc(C(=O)Nc3nccs3)c(C)c2c1	-78.1	nt	nt	nt	nt	nt
O=C1/C(=C\c2ccc(O)c(O)c2)C(c2ccccc2)=NN1c1ccccc1	21.8	12.2	49.0*	-3.3	35.8*	-2.3
O=C(CSc1ncn[nH]1)Nc1nc(-c2ccccc2)cs1	1.2	-7.1	40.0*	-3.9	46.0*	-1.4
COc1ccc(/C=N/Nc2nn3cnnc3c3ccccc23)cc1	-10.2	-4.3	37.5*	19.6	-47.6	3.4
CCN1C(=O)[C@H]2[C@@H](c3ccc(C)cc3)N3C(=O)N(c4ccccc4)C(=O)[C@@]3(CC)[C@H]2C1=O	-15.7	1.7	4.1	-30.3	nt	nt
CC(=O)NC(c1ccco1)c1ccc2cccnc2c1O (stereo unspecified)	13.0	-12.9	47.8*	-22.1	-13.4	5.2
COc1ccc(/C=N/Nc2nc3ccccc3o2)cc1O	-2.1	-3.9	49.8*	23.2	-33.0	5.4
SMILES	Neddylation inh	HKDC1 inhibitor	PfM18AAP inh-1	PfG6PD inh	PfM18AAP inh-2	CTSL1 confirm
N=c1c(C(=O)NCc2ccco2)cc2c(=O)n3ccccc3nc2n1C1CCCC1	nt	-3.4	36.0*	10.1	-30.9	-0.4
Cc1ccc(C(=O)NC(=S)NNC(=O)CC#N)cc1	3.0	-16.0	33.1*	1.2	-29.8	0.1
Oc1ccccc1C=NN1CCCCCC1	4.6	-3.7	nt	-4.3	nt	nt
O=C(COc1ccccc1)NCc1n[nH]c(=S)n1-c1ccccc1	-9.6	18.8	41.7*	25.9	10.9	-1.8
CCN(CC)c1ccc(S(=O)(=O)N2CCOCC2)cc1NC(=O)COC(=O)/C=C/c1ccccc1	7.0	0.7	nt	16.2	nt	nt
CCC(=O)c1ccc(OCC(=O)Nc2nn3cnnc3s2)cc1	3.2	7.4	66.3*	-31.0	39.8*	-2.9
